Screens from PubChem BioAssay.
Mdm2 ligase inh = MDM2-luciferase reporter signal enhancers, primary screen, MDM2 E3 ligase inhibitor project, cell-based, luminescence, 1536-well. cell-based MDM2 ubiquitination luciferase reporter, 2 h; 0 = plate control, 100 = twice control, blank-subtracted. signal enhancement, % at 5 µM. hit rate 0.11% among 210,000;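 active = signal enhancement of 30% or more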;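 also: luminescence tracks abundance of the self-degrading MDM2-luciferase fusion protein; higher signal means inhibition of MDM2 E3 ligase activity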
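Material: Stable MDM2–luciferase fusion reporter cells | Amount: 2000 cells seeded into each well | Dosing: One concentration, 5 µM, with 0.2% DMSO | Incubation: 4 h cell settling then 2 h compound exposure, 37 °C | Measured by: Luciferase luminescence | Read-out basis: % enhancement relative to plate controls after blank subtraction | Benchmarks: Control and blank well means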
NPY-Y1 PAM-ag = NPY-Y1 receptor potentiators or agonists, primary screen, cell-based; hit rate 0.37% among 220,000; NPY-Y1 expressing cells, potentiator/agonist activation; activation, % at 3.6 µM; AID 1304, 2008; in the data active = activation above about 33%, passing the limit was not always enough;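 also: cells stimulated with NPY at EC10 then isoproterenol at EC100; 0% = low agonist plus stimulus and 100% = saturating agonist plus stimulus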
Target sequence (P25929 whole entry, looked up): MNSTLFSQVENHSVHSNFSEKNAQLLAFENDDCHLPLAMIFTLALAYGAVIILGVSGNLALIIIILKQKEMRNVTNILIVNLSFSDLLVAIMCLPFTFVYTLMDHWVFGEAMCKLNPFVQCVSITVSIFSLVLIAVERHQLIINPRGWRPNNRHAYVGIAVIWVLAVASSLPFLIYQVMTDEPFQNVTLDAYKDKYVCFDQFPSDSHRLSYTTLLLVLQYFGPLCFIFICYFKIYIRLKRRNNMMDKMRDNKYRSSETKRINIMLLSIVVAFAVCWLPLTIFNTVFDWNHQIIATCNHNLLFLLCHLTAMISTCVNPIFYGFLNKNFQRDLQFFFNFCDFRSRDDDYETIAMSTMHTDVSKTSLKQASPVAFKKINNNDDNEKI
Measles CPE = compounds protecting cells from measles virus cytopathic effect, primary screen, measles RdRp inhibitor project, single point, MLSMR library, absorbance; Measles virus-infected cells, CPE protection; protection (pct of control), % at 4 µM; hit rate 1.5% among 140,000; in the data active = protection mostly above about 24%, no sharp cut-off; inactive = mostly below about 26%
NPY-Y2 PAM-ag = NPY-Y2 potentiators or agonists, primary screen, cell-based | Neuropeptide Y receptor type 2 (Homo sapiens), P49146 | cells expressing NPY-Y2, potentiator/agonist read-out | activation, % at 3.6 µM | hit rate 0.45% among 220,000 | AID 1359, 2008; in the data active = activation above about 27%;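 also: cells stimulated with NPY near EC25 plus isoproterenol at EC100; 0% = vehicle plus submaximal agonist and 100% = vehicle plus saturating agonist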
NPY-Y1 antag = NPY-Y1 receptor antagonists, primary screen, cell-based. inhibition, % at 3.6 µM. hit rate 1% among 200,000. HEK293-CNG Y1 cells, membrane potential fluorescence; NPY at EC95, then isoproterenol. Neuropeptide Y receptor type 1 (Homo sapiens), P25929;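 active = inhibition above the campaign mean inhibition of all tested compounds plus 3 SD, cut at about 20% in these data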;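 also: 0% = DMSO wells given NPY plus isoproterenol and 100% = isoproterenol alone without NPY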
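Test system: HEK293 cells co-expressing NPY Y1 receptor and cyclic-nucleotide gated channel; Also added: NPY (25 nM), isoproterenol (1 µM), Ro 20-1724 (25 µM); Compound dosing: one concentration, 3.6 µM, in 0.4% DMSO; Timing: dye 3 h, compound 60 min room temperature, stimulation 45 min; Technique: Membrane-potential fluorescent dye readout.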
NPY Y2 blocker = NPY-Y2 receptor antagonists, primary screen, cell-based; Neuropeptide Y receptor type 2 (Homo sapiens), P49146; NPY-Y2 expressing cells, antagonist mode; inhibition, % at 2.7 µM; hit rate 0.99% among 140,000; in the data active = inhibition above about 17%;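 also: 0% = vehicle with agonist challenge and 100% = reference antagonist with challenge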
NPY-Y1 antag ct = NPY-Y1 receptor antagonists, selectivity check, counter-screen for NPY-Y2 antagonist project, cell-based; shares compounds with NPY Y2 blocker; inhibition, % at 3.6 µM; hit rate 19% among 710; cell-based NPY-Y1 antagonism counterscreen; in the data active = inhibition above about 20%;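 also: cells challenged with NPY then isoproterenol with cAMP sensed through a CNG channel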
NPY2 antag conf = NPY-Y2 receptor antagonists, retest of hits, confirmation, HEK293-CNG cells, membrane potential fluorescence, triplicate; shares compounds with NPY Y2 blocker; HEK293 NPY-Y2 CNG channel; inhibition, % at 2.8 µM; hit rate 32% among 710;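 active = mean inhibition of triplicate wells above the hit cutoff set in the primary screen, cut at about 17% in these data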;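 also: 0% = DMSO with NPY challenge and 100% = BIIE0246 high control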
* hit, by the source's call; · = no result given. Shown are actives, neighbours in structure and some others; about 2.8% of the full set was active somewhere.

SMILES	Mdm2 ligase inh	NPY-Y1 PAM-ag	Measles CPE	NPY-Y2 PAM-ag	NPY-Y1 antag	NPY Y2 blocker	others
CCN1CCN(Cc2ccc(C)cc2)CC1	-21	5	6	-12	9	0
CC1CCC(C(C)C)C(OC(=O)COC(=O)c2ccccc2N)C1 (centres undefined)	-1	-34	15	-17	18	18*	NPY-Y1 antag ct=9;NPY2 antag conf=14
O=c1[nH]c2ccccc2o1	20	-15	45*	1	-2	2
O=C(N/N=C1/CN2CCC1CC2)c1cc2ccccc2cc1O	-1	21	5	5	2	-4
COc1ccc(C2C(C#N)=C(N)Oc3c2c(=O)oc2ccccc32)cc1Cn1cc([N+](=O)[O-])cn1 (centres undefined)	-23	6	24*	2	1	1
CCC(CC)N1CCN(C(=O)Cc2ccccc2)CC1	4	-9	43*	7	5	5
O=c1[nH]c(=O)n(CCC2=CCCCC2)c(O)c1C=NCCN1CCNCC1	0	-3	35*	15	-7	0
C=CC1CN2CCC1CC2c1[nH]c2ccccc2c1CCO (centres undefined)	1	1	2	-18	5	2
N=C(N)c1c(O)n(C2CCCCC2)c(=O)n(C2CCCCC2)c1=O	5	30	2	31*	-8	0
Cn1c(O)c(/C=C/C=Nc2ccccc2)c(=O)n(C)c1=S	-8	-7	8	-13	-4	2
N#Cc1ccccc1Cn1cc(C(=O)c2ccco2)c2ccccc21	-8	-51	7	1	16	17*	NPY-Y1 antag ct=6;NPY2 antag conf=5
O=C(N/N=C/c1c(O)n(Cc2ccco2)c(=O)[nH]c1=O)c1ccccc1O	-11	-5	·	-14	·	·
CCC1(CCc2ccncc2)C(=O)NC(=O)NC1=O	-12	-2	18	4	-2	4
C1=C(c2c[nH]c3ccccc23)CCNC1	-20	8	3	12	0	1
CCCN1C2CCCC1CC(NC(C)=O)C2 (centres undefined)	-6	3	49*	4	-4	5
CCN(CCNc1ccc([N+](=O)[O-])c2cccnc12)S(=O)(=O)c1ccc(Cl)cc1	-13	6	6	13	7	9
CCN(CCNc1ccc([N+](=O)[O-])c2cccnc12)S(=O)(=O)c1ccccc1	-11	61*	5	70*	-5	6
Cc1oc(-c2ccccc2Cl)nc1CN1C(=O)CN=C(c2ccccc2)c2ccccc21	·	-6	4	-9	4	15
CCCNC(=O)N1CCC2(CC1)OCCO2	1	1	·	5	-1	·
N#CC1=C(N)Oc2c(c(=O)oc3ccccc23)C1c1ccc([N+](=O)[O-])o1 (centres undefined)	-8	-5	·	-5	6	·
O=C(c1ccco1)c1cn(Cc2ccccc2Cl)c2ccccc12	-14	-28	16	-21	12	24*	NPY-Y1 antag ct=13;NPY2 antag conf=11
Cc1cc(OC(=O)CCCNC(=O)OC(C)(C)C)c2c3c(c(=O)oc2c1)CCC3	-1	1	2	-18	2	2
Clc1ccc2c(c1)C(c1ccccc1Cl)=NCc1nnc(N3CCN(CCSc4ccccc4)CC3)n1-2	0	-8	10	-10	5	12
C/C=C(\C)C(=O)OC1C(C)=C2C(C1OC(=O)CCCCC)C(C)(OC(C)=O)CC(OC(=O)CCC)C1(O)C2OC(=O)C1(C)O (centres undefined)	-39	·	·	·	·	·
CN(C)C(=S)SSC(=S)N(C)C	41*	4	·	-7	0	·
